Measured values from ChEMBL document CHEMBL2434820, “Design, synthesis, and biological evaluation of novel 2-ethyl-5-phenylthiazole-4-carboxamide derivatives as protein tyrosine phosphatase 1B inhibitors with improved cellular efficacy” (Eur J Med Chem, 2013).
Calls of active or inactive are those of the source. The rule behind the calls is not given here.

Experiments:
[1] = target: T1, Tyrosine-protein phosphatase non-receptor type 1 (Homo sapiens) (UniProt P18031); assay: Inhibition of PTP1B (unknown origin) expressed in CHO cells over-expressing human IR assessed as increase in insulin-mediated IR-beta phosphorylation preincubated for 2 hrs followed by insulin challenge for 10 mins by Western blotting analysis; format: cell-based
T1 sequence (whole entry): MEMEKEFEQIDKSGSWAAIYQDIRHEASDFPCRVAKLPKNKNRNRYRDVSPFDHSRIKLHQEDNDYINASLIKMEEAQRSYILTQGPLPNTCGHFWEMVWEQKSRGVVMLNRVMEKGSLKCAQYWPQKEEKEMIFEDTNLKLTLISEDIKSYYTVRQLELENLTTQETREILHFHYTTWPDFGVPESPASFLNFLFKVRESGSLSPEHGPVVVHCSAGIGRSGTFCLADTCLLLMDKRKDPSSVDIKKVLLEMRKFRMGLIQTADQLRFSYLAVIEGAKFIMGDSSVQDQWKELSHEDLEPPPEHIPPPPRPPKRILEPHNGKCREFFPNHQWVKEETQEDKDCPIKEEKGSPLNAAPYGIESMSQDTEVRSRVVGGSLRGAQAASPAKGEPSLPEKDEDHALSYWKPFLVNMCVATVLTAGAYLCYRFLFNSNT
Summary of the method: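 CHO cells overexpressing human IR, grown in Ham's F-12 with 10% FBS at 37 °C, 5% CO2. Cells were serum-starved 2 h, then exposed to compound for 2 h (0.2% DMSO vehicle; 1 mM sodium orthovanadate as positive control). They were then stimulated with 10 nM insulin for 10 min. Lysates were run on 8% SDS-PAGE and immunoblotted with anti-pTyr, using β-actin as the loading control.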

[2] = target: T2, Tyrosine-protein phosphatase non-receptor type 1 (Homo sapiens, UniProt P18031); assay: Inhibition of GST-tagged PTP1B (unknown origin) using pNPP as substrate measured for 2 mins by colorimetric analysis
T2 sequence (P18031 whole entry): T1 sequence (whole entry)

[3] = target: Receptor-type tyrosine-protein phosphatase F (Homo sapiens, UniProt P10586); assay: Inhibition of LAR (unknown origin)
[4] = target: T3, M-phase inducer phosphatase 2 (Homo sapiens, UniProt P30305); assay: Inhibition of CDC25B (unknown origin)
T3 sequence (P30305 whole entry): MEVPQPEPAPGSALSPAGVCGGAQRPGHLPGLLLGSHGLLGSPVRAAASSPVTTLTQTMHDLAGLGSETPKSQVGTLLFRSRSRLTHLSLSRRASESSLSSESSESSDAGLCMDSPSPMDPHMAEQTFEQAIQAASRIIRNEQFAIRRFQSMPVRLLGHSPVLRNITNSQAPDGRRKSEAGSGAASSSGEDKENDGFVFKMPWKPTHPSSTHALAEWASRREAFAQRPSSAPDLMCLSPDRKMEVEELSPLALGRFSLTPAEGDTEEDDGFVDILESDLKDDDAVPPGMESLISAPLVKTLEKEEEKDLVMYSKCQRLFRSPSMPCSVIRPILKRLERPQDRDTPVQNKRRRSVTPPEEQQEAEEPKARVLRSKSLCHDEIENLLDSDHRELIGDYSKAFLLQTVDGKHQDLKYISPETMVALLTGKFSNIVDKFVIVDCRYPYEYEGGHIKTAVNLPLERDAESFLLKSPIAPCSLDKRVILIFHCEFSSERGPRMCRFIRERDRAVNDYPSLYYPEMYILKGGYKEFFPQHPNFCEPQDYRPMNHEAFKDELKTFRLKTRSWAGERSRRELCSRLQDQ

[5] = target: T4, Tyrosine-protein phosphatase non-receptor type 2 (Homo sapiens, UniProt P17706); assay: Inhibition of TCPTP (unknown origin)
T4 sequence (P17706 whole entry): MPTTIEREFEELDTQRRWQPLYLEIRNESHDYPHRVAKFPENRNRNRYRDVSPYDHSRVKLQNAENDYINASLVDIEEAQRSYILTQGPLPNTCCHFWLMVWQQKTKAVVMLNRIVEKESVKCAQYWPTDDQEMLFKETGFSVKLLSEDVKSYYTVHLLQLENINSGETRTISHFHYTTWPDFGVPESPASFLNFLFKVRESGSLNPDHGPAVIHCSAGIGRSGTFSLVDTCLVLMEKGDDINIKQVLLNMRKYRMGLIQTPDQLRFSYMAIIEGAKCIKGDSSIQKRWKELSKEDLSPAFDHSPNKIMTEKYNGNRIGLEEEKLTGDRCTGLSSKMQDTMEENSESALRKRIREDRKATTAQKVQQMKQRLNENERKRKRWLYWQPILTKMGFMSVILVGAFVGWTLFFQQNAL

[6] = target: Tyrosine-protein phosphatase non-receptor type 6 (Homo sapiens, UniProt P29350); assay: Inhibition of SHP-1 (unknown origin)
[7] = target: T5, Tyrosine-protein phosphatase non-receptor type 11 (Homo sapiens, UniProt Q06124); assay: Inhibition of SHP-2 (unknown origin)
T5 sequence (Q06124 whole entry): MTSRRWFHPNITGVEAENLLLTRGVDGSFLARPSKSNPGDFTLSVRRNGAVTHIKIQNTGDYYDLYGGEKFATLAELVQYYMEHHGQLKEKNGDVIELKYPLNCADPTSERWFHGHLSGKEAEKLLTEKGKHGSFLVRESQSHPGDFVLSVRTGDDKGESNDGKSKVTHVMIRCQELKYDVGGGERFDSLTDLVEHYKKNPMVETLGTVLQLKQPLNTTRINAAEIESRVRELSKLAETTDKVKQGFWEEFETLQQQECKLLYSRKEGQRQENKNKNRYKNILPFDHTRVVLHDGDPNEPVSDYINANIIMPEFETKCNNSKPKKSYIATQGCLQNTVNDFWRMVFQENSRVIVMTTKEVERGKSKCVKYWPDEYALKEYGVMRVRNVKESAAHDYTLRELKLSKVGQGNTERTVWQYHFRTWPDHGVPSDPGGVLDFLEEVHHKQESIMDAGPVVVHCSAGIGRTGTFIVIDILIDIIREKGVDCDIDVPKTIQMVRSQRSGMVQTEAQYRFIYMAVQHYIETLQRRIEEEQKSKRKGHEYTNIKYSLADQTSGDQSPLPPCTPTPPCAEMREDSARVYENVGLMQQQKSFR

Homo sapiens = species: Homo sapiens; assay: Selectivity ratio of IC50 for TCPTP (unknown origin) to IC50 for GST-tagged PTP1B (unknown origin)
[8] = target: T1, Tyrosine-protein phosphatase non-receptor type 1 (Homo sapiens); conditions: CHO, 1.25 to 10 uM

Chain of Receptor-type tyrosine-protein phosphatase F (P10586 whole entry): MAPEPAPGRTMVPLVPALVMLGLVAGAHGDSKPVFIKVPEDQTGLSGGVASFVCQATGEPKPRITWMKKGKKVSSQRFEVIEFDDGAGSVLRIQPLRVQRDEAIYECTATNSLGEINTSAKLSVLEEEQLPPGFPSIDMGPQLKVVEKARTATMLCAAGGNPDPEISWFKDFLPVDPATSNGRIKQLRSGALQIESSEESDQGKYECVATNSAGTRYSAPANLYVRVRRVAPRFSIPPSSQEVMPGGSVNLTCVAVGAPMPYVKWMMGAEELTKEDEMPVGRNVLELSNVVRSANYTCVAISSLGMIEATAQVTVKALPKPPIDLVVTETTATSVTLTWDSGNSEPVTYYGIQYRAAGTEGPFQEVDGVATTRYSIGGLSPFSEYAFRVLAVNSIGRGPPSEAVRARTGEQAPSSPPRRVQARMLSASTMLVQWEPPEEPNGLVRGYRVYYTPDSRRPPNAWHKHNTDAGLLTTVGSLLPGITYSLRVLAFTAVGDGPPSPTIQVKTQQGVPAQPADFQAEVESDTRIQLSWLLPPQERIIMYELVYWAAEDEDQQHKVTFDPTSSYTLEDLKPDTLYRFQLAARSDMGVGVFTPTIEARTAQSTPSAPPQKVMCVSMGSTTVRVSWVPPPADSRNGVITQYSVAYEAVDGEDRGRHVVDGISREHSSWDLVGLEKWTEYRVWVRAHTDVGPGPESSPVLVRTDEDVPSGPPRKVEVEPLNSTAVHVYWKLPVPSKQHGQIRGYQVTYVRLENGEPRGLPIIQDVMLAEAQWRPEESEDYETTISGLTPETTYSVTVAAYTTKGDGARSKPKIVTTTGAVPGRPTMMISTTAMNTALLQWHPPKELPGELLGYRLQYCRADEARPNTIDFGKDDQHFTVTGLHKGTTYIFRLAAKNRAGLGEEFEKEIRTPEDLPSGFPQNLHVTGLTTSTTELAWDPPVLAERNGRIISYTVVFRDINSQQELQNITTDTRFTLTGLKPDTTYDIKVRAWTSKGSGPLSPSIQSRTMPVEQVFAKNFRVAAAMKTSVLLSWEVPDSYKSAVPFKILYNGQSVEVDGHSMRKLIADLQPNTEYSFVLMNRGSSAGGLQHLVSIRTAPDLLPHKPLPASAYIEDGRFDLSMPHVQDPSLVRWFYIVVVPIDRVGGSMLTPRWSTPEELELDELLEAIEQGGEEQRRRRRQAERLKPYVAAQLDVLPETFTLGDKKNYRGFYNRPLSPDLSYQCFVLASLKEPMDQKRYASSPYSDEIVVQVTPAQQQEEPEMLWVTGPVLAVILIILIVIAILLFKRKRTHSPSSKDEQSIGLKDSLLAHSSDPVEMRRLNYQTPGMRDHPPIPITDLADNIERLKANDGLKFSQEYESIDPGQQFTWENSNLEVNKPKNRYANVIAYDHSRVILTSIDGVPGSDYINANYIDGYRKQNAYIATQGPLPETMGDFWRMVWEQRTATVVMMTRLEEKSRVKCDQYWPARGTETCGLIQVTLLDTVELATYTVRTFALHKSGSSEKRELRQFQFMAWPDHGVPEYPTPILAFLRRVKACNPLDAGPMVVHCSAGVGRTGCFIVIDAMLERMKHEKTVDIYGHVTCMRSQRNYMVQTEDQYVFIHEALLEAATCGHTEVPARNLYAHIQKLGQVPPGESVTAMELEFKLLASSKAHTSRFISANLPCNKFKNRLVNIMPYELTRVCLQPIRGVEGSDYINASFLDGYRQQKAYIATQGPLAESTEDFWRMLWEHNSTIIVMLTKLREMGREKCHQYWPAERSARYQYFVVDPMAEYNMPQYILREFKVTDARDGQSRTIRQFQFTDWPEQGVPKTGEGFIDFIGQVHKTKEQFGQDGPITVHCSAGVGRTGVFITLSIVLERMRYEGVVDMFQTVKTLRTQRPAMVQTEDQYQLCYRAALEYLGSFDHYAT
Chain of Tyrosine-protein phosphatase non-receptor type 6 (P29350 whole entry): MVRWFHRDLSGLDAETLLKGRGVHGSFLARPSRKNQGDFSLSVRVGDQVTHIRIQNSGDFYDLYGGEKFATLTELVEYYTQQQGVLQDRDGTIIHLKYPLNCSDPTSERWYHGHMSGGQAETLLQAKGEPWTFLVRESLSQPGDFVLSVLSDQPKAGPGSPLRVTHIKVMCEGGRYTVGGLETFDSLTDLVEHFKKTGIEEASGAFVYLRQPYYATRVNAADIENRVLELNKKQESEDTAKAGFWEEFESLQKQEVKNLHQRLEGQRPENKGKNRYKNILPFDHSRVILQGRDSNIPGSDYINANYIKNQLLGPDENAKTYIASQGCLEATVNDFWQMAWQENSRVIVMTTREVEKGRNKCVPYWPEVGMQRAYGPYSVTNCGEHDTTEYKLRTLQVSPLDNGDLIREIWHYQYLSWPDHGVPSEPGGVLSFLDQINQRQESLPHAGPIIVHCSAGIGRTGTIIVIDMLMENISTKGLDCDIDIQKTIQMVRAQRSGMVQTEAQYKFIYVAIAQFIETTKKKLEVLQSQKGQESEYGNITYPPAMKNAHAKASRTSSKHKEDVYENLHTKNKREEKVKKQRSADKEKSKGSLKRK

CCOC(=O)/C(C)=C\C(C)=C\c1nc([C@H](Cc2ccc(OCc3ccccc3)cc2)NC(=O)C2CCCCC2)sc1-c1ccccc1
inhibition [1]: inactive
IC50 [2]: 8.44 µM

COC(=O)c1ccc(NC(=O)c2csc([C@H](Cc3ccc(OCc4ccccc4)cc3)NC(=O)C3CCCCC3)n2)cc1
IC50 [2]: 4.42 µM

CCOC(=O)/C(C)=C\C(C)=C\c1nc([C@H](Cc2ccc(OCc3ccccc3)cc2)NC(=O)C2CCCCC2)sc1C
inhibition [1]: inactive
IC50 [2]: 13.5 µM

O=C(O)c1ccc(NC(=O)c2csc([C@H](Cc3ccc(OCc4ccccc4)cc3)NC(=O)C3CCCCC3)n2)cc1
IC50 [2]: 4.88 µM

O=C(CCc1c[nH]c2ccccc12)N[C@@H](Cc1ccc(OCc2ccccc2)cc1)c1nc(C(=O)Nc2ccc(F)cc2C(=O)O)c(-c2ccccc2)s1
IC50 [2]: 2.82 µM

C/C(=C/C(C)=C/c1csc([C@H](Cc2ccc(OCc3ccccc3)cc2)NC(=O)C2CCCCC2)n1)C(=O)O
inhibition [1]: inactive
IC50 [2]: 14.7 µM

O=C(O)c1cccc(NC(=O)c2csc([C@H](Cc3ccc(OCc4ccccc4)cc3)NC(=O)C3CCCCC3)n2)c1
IC50 [2]: 6 µM

CCOC(=O)/C(C)=C\C(C)=C\c1csc([C@H](Cc2ccc(OCc3ccccc3)cc2)NC(=O)C2CCCCC2)n1
inhibition [1]: inactive

COC(=O)c1cccc(NC(=O)c2nc([C@H](Cc3ccc(OCc4ccccc4)cc3)NC(=O)CCc3c[nH]c4ccccc34)sc2-c2ccccc2)c1
IC50 [2]: 2.68 µM

COC(=O)c1cccc(NC(=O)c2nc([C@H](Cc3ccc(OCc4ccccc4)cc3)NC(=O)C3CCCCC3)sc2-c2ccccc2)c1
IC50 [2]: 3.79 µM

CCOC(=O)/C(C)=C\C(C)=C\c1nc([C@H](Cc2ccc(OCc3ccccc3)cc2)NC(=O)C2CCCCC2)sc1CC(C)C
inhibition [1]: inactive
IC50 [2]: 9.54 µM

O=C(CCc1c[nH]c2ccccc12)N[C@@H](Cc1ccc(OCc2ccccc2)cc1)c1nc(C(=O)Nc2ccc(Cl)c(C(=O)O)c2)c(-c2ccccc2)s1
IC50 [3]: > 20 µM
IC50 [4]: 4.94 µM
IC50 [5]: 3.36 µM
IC50 [6]: 8.79 µM
IC50 [7]: 6.79 µM
IC50 [2]: 1.42 µM
Ratio IC50 (Homo sapiens): 2.4

O=C(CCc1c[nH]c2ccccc12)N[C@@H](Cc1ccc(OCc2ccccc2)cc1)c1nc(C(=O)Nc2cc(C(=O)O)ccc2F)c(-c2ccccc2)s1
IC50 [3]: > 20 µM
IC50 [4]: 9.74 µM
IC50 [5]: 3.98 µM
IC50 [6]: 10.6 µM
IC50 [7]: 10.1 µM
IC50 [2]: 1.12 µM
Ratio IC50 (Homo sapiens): 3.6

COC(=O)c1cccc(NC(=O)c2csc([C@H](Cc3ccc(OCc4ccccc4)cc3)NC(=O)C3CCCCC3)n2)c1
IC50 [2]: 10.6 µM

O=C(CCc1c[nH]c2ccccc12)N[C@@H](Cc1ccc(OCc2ccccc2)cc1)c1nc(C(=O)Nc2ccc(C(=O)O)cc2F)c(-c2ccccc2)s1
IC50 [2]: 0.77 µM

O=C(CCc1c[nH]c2ccccc12)N[C@@H](Cc1ccc(OCc2ccccc2)cc1)c1nc(C(=O)Nc2ccccc2C(=O)O)c(-c2ccccc2)s1
IC50 [2]: 5.56 µM

O=C(CCc1c[nH]c2ccccc12)N[C@@H](Cc1ccc(OCc2ccccc2)cc1)c1nc(C(=O)Nc2cc(Cl)ccc2C(=O)O)c(-c2ccccc2)s1
IC50 [2]: 0.71 µM

O=C(O)c1cccc(NC(=O)c2nc([C@H](Cc3ccc(OCc4ccccc4)cc3)NC(=O)C3CCCCC3)sc2-c2ccccc2)c1
IC50 [3]: > 20 µM
IC50 [4]: 2.51 µM
IC50 [5]: 3.97 µM
IC50 [6]: 6.93 µM
IC50 [7]: 11.7 µM
IC50 [2]: 1.17 µM
Ratio IC50 (Homo sapiens): 3.4

O=C(CCc1c[nH]c2ccccc12)N[C@@H](Cc1ccc(OCc2ccccc2)cc1)c1nc(C(=O)Nc2cccc(C(=O)O)c2)c(-c2ccccc2)s1
IC50 [3]: > 20 µM
IC50 [4]: 7.37 µM
IC50 [5]: 3.38 µM
inhibition [1]: Dose-dependent effect
IC50 [6]: 7.53 µM
IC50 [7]: 5.3 µM
IC50 [2]: 1.01 µM
Ratio IC50 (Homo sapiens): 3.3

C/C(=C/C(C)=C/c1nc([C@H](Cc2ccc(OCc3ccccc3)cc2)NC(=O)C2CCCCC2)sc1-c1ccccc1)C(=O)O
IC50 [2]: 10.9 µM
inhibition [8]: Active

COC(=O)c1ccccc1NC(=O)c1csc([C@H](Cc2ccc(OCc3ccccc3)cc2)NC(=O)C2CCCCC2)n1
IC50 [2]: 8.79 µM

O=C(CCc1c[nH]c2ccccc12)N[C@@H](Cc1ccc(OCc2ccccc2)cc1)c1nc(C(=O)Nc2ccc(C(=O)O)cc2)c(-c2ccccc2)s1
IC50 [2]: 2.28 µM

O=C(CCc1c[nH]c2ccccc12)N[C@@H](Cc1ccc(OCc2ccccc2)cc1)c1nc(C(=O)Nc2cc(Br)ccc2C(=O)O)c(-c2ccccc2)s1
IC50 [2]: 1.18 µM

O=C(CCc1c[nH]c2ccccc12)N[C@@H](Cc1ccc(OCc2ccccc2)cc1)c1nc(C(=O)Nc2ccc(C(=O)O)c(F)c2)c(-c2ccccc2)s1
IC50 [2]: 2.56 µM

O=C(Nc1ccccc1C(=O)O)c1csc([C@H](Cc2ccc(OCc3ccccc3)cc2)NC(=O)C2CCCCC2)n1
IC50 [2]: 8.12 µM

O=C(CCc1c[nH]c2ccccc12)N[C@@H](Cc1ccc(OCc2ccccc2)cc1)c1nc(C(=O)Nc2ccc(F)c(C(=O)O)c2)c(-c2ccccc2)s1
IC50 [2]: 1.62 µM

O=C(CCc1c[nH]c2ccccc12)N[C@@H](Cc1ccc(OCc2ccccc2)cc1)c1nc(C(=O)Nc2cccc(F)c2C(=O)O)c(-c2ccccc2)s1
IC50 [2]: 4.18 µM
